Laboratory results reported in ChEMBL document CHEMBL4219079, “Design, synthesis, and evaluation of the antiproliferative activity of hydantoin-derived antiandrogen-genistein conjugates” (Bioorg Med Chem, 2018).
Activity calls are given as the source filed them. The calls are words filed in the database; no cut-off is given here.

Columns and labels:
[1] = test system: LNCaP; assay: Antiproliferative activity against human LNCAP cells after 72 hrs by MTS assay; assay type: functional, cell-based
Procedure, shortened: (§1)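 Seeded at 4,500 cells per well and exposed to compound in triplicate for 72 h. LNCaP were cultured in phenol-red-free RPMI-1640 and DU145 in EMEM, each with 10% FBS and penicillin/streptomycin, at 37 °C under 5% CO2. Viability was read by MTS. IC50 came from dose-response curve fitting. For combination lines, genistein was given together with enzalutamide.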

[2] = test system: DU-145; assay: Antiproliferative activity against human DU145 cells after 72 hrs by MTS assay; assay type: functional, cell-based; procedure, shortened: as §1
[3] = test system: LNCaP; assay: Antiproliferative activity against human LNCAP cells assessed as cell survival up to 100 uM after 72 hrs by MTS assay relative to control; assay type: functional
Procedure, shortened: (§2)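 LNCaP (phenol-red free RPMI-1640) or DU145 (EMEM), each with 10% FBS and penicillin/streptomycin, at 37 °C in 5% CO2. Cells seeded at 4,500 per well and exposed to compound in triplicate for 72 h. Viability read by MTS. Curves are the average of triplicate experiments, with IC50 taken from curve fitting.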

[4] = test system: DU-145; assay: Antiproliferative activity against human DU145 cells assessed as cell survival up to 100 uM after 72 hrs by MTS assay relative to control; assay type: functional; procedure, shortened: as §2
[5] = test system: PC-3; assay: Antiproliferative activity against human AR negative PC3 cells at 2.5 uM after 72 hrs by MTS assay relative to control; assay type: functional
Procedure, shortened: (§3)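 PC3, C4-2 and 22Rv1 prostate cancer cells treated in serum-fed medium with a range of doses, up to 50 μM. Growth read at 72 h post-treatment by MTS assay as percent of control. Data are averages of two independent experiments, each done in duplicate.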

[6] = test system: LNCaP C4-2; assay: Antiproliferative activity against human AR positive C4-2 cells at 1.25 uM after 72 hrs by MTS assay relative to control; assay type: functional; procedure, shortened: as §3
[7] = test system: CWR22R; assay: Antiproliferative activity against human 22Rv1 cells harboring truncated AR at 1.25 uM after 72 hrs by MTS assay relative to control; assay type: functional; procedure, shortened: as §3
[8] = test system: LNCaP; assay: Downregulation of AR protein level in human LNCAP cells after 24 hrs by Western blot method; assay type: functional, cell-based
Procedure, shortened: (§4)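 LNCaP seeded at 10^6 cells/dish 24 h before a 24 h compound treatment, with DMSO as control. Lysates were made in CelLyticM with protease inhibitors and quantified by Bradford. Equal protein was run on SDS-PAGE at 100 V for 2 h, transferred to nitrocellulose, and probed for AR, with actin as loading control.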

[9] = test system: LNCaP; assay: Downregulation of AR protein level in human LNCAP cells at 1.25 to 2.5 uM after 24 hrs in presence of proteasome inhibitor bortezomib by Western blot method; assay type: functional, cell-based
Procedure, shortened: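 LNCaP seeded at 10^6 cells/dish and pretreated with bortezomib at 20 nM or 40 nM for 2 h. Cells were then exposed to compound for 24 h. AR protein was assessed by immunoblot after Bradford-normalized SDS-PAGE (100 V, 2 h) and nitrocellulose transfer, with actin as loading control.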

[10] = test system: LNCaP; assay: Cell cycle arrest in human LNCAP cells assessed as accumulation at G1 phase at 2.5 uM after 24 hrs by propidium iodide staining based flow cytometry (reference value: 52.4%); assay type: functional
[11] = test system: LNCaP; assay: Cell cycle arrest in human LNCAP cells assessed as accumulation at S phase at 2.5 uM after 24 hrs by propidium iodide staining based flow cytometry (reference value: 37.5%); assay type: functional
[12] = test system: LNCaP; assay: Cell cycle arrest in human LNCAP cells assessed as accumulation at G2 phase at 2.5 uM after 24 hrs by propidium iodide staining based flow cytometry (reference value: 9.83%); assay type: functional
[13] = test system: LNCaP; assay: Cell cycle arrest in human LNCAP cells assessed as accumulation at less G1 phase at 2.5 uM after 24 hrs by propidium iodide staining based flow cytometry (reference value: 1.5%); assay type: functional
[14] = test system: LNCaP; assay: Cell cycle arrest in human LNCAP cells assessed as accumulation at greater G2 phase at 2.5 uM after 24 hrs by propidium iodide staining based flow cytometry (reference value: -0.37%); assay type: functional
[15] = test system: LNCaP; assay: Cell cycle arrest in human LNCAP cells assessed as accumulation at G1 phase at 5 uM after 24 hrs by propidium iodide staining based flow cytometry (reference value: 52.4%); assay type: functional
[16] = test system: LNCaP; assay: Cell cycle arrest in human LNCAP cells assessed as accumulation at S phase at 5 uM after 24 hrs by propidium iodide staining based flow cytometry (reference value: 37.5%); assay type: functional
[17] = test system: LNCaP; assay: Cell cycle arrest in human LNCAP cells assessed as accumulation at G2 phase at 5 uM after 24 hrs by propidium iodide staining based flow cytometry (reference value: 9.83%); assay type: functional
[18] = test system: LNCaP; assay: Cell cycle arrest in human LNCAP cells assessed as accumulation at less G1 phase at 5 uM after 24 hrs by propidium iodide staining based flow cytometry (reference value: 1.5%); assay type: functional
[19] = test system: LNCaP; assay: Cell cycle arrest in human LNCAP cells assessed as accumulation at greater G2 phase at 5 uM after 24 hrs by propidium iodide staining based flow cytometry (reference value: -0.37%); assay type: functional
[20] = test system: CWR22R; assay: Antiproliferative activity against human 22Rv1 cells harboring truncated AR up to 25 uM after 72 hrs by MTS assay; assay type: functional, cell-based; procedure, shortened: as §3
[21] = test system: LNCaP; assay: Antiproliferative activity against human LNCAP cells after 72 hrs in presence of enzalutamide by MTS assay; assay type: functional, cell-based; procedure, shortened: as §1
[22] = test system: LNCaP; assay: Antiproliferative activity against human LNCAP cells; assay type: functional, cell-based
[23] = test system: DU-145; assay: Antiproliferative activity against human DU145 cells after 72 hrs in presence of enzalutamide by MTS assay; assay type: functional, cell-based; procedure, shortened: as §1
[24] = test system: LNCaP; assay: Antiproliferative activity against human LNCAP cells assessed as cell survival at 100 uM after 72 hrs in presence of enzalutamide by MTS assay relative to control; assay type: functional; conditions: read-out: Survival; procedure, shortened: as §2
[25] = test system: PC-3; assay: Antiproliferative activity against human AR negative PC3 cells at 50 uM after 72 hrs by MTS assay relative to control; assay type: functional; procedure, shortened: as §3
[26] = test system: LNCaP C4-2; assay: Antiproliferative activity against human AR positive C4-2 cells at 50 uM after 72 hrs by MTS assay relative to control; assay type: functional; procedure, shortened: as §3
[27] = test system: CWR22R; assay: Antiproliferative activity against human 22Rv1 cells harboring truncated AR at 50 uM after 72 hrs by MTS assay relative to control; assay type: functional; procedure, shortened: as §3
[28] = species: Homo sapiens; assay: Inhibition of HDAC6/HSP90 in human LNCAP cells assessed as downregulation of AR protein level at 2.5 uM after 24 hrs by Western blot method; assay type: cell-based; procedure, shortened: as §4
[29] = test system: LNCaP; assay: Cell cycle arrest in human LNCAP cells assessed as accumulation at G1 phase at 25 uM after 24 hrs by propidium iodide staining based flow cytometry (reference value: 52.4%); assay type: functional
[30] = test system: LNCaP; assay: Cell cycle arrest in human LNCAP cells assessed as accumulation at S phase at 25 uM after 24 hrs by propidium iodide staining based flow cytometry (reference value: 37.5%); assay type: functional
[31] = test system: LNCaP; assay: Cell cycle arrest in human LNCAP cells assessed as accumulation at G2 phase at 25 uM after 24 hrs by propidium iodide staining based flow cytometry (reference value: 9.83%); assay type: functional
[32] = test system: LNCaP; assay: Cell cycle arrest in human LNCAP cells assessed as accumulation at less G1 phase at 25 uM after 24 hrs by propidium iodide staining based flow cytometry (reference value: 1.5%); assay type: functional
[33] = test system: LNCaP; assay: Cell cycle arrest in human LNCAP cells assessed as accumulation at greater G2 phase at 25 uM after 24 hrs by propidium iodide staining based flow cytometry (reference value: -0.37%); assay type: functional
[34] = test system: LNCaP; assay: Cell cycle arrest in human LNCAP cells assessed as accumulation at G1 phase at 40 uM after 24 hrs by propidium iodide staining based flow cytometry (reference value: 52.4%); assay type: functional
[35] = test system: LNCaP; assay: Cell cycle arrest in human LNCAP cells assessed as accumulation at S phase at 40 uM after 24 hrs by propidium iodide staining based flow cytometry (reference value: 37.5%); assay type: functional
[36] = test system: LNCaP; assay: Cell cycle arrest in human LNCAP cells assessed as accumulation at G2 phase at 40 uM after 24 hrs by propidium iodide staining based flow cytometry (reference value: 9.83%); assay type: functional
[37] = test system: LNCaP; assay: Cell cycle arrest in human LNCAP cells assessed as accumulation at less G1 phase at 40 uM after 24 hrs by propidium iodide staining based flow cytometry (reference value: 1.5%); assay type: functional
[38] = test system: LNCaP; assay: Cell cycle arrest in human LNCAP cells assessed as accumulation at greater G2 phase at 40 uM after 24 hrs by propidium iodide staining based flow cytometry (reference value: -0.37%); assay type: functional

`CC1(C)C(=O)N(c2ccc(C#N)c(C(F)(F)F)c2)C(=O)N1CCCCc1cn(CCOCCOCCOCCOCCOCCOCCOCCOc2cc(O)c3c(=O)c(-c4ccc(O)cc4)coc3c2)nn1` gave an IC50 [1] of 1.4 µM, an IC50 ([2]; DU-145, 72 h) of 3.4 µM and a Survival [3] of less than 40%. The Survival [4] was less than 40%, the Activity [5] was 5 - 10% and the Activity [6] was 50%. For the same compound, the Activity [7] was 15 - 20%, the Activity [8] was “Dose-dependent effect” and the Activity [9] was “Active”. For the same compound, the Activity [10] was 34%, the Activity [11] was 54.7% and the Activity [12] was 10.6%. It also gave an Activity [13] of -0.094%, an Activity [14] of 0.55% and an Activity [15] of 39.2%. It also gave an Activity [16] of 50.8%, an Activity [17] of 11.3% and an Activity [18] of -0.92%. It also gave an Activity [19] of -0.63%.

For `CNC(=O)c1ccc(N2C(=S)N(c3ccc(C#N)c(C(F)(F)F)c3)C(=O)C2(C)C)cc1F`, the Activity [20] was “Active”.

`CC1(C)C(=O)N(c2ccc(C#N)c(C(F)(F)F)c2)C(=S)N1Cc1ccc(-c2cn(CCOc3cc(O)c4c(=O)c(-c5ccc(O)cc5)coc4c3)nn2)cc1` was tested, and the Activity [1] was “inactive” and the Activity [2] was “inactive”.

`CC1(C)C(=O)N(c2ccc(C#N)c(C(F)(F)F)c2)C(=S)N1Cc1ccc(-c2cn(CCOCCOCCOCCOCCOCCOCCOCCOc3cc(O)c4c(=O)c(-c5ccc(O)cc5)coc4c3)nn2)cc1` was tested, and the Activity [1] was “inactive” and the Activity [2] was “inactive”.

`O=c1c(-c2ccc(O)cc2)coc2cc(O)cc(O)c12` [GENISTEIN] showed an IC50 [1] of 24 µM, an IC50 [21] of 31.7 µM and an IC50 [22] of 10 to 40 µM. The Activity [23] was “Dose-dependent effect”, the viability at 100 µM [24] was 40% and the Activity [25] was 40%. For the same compound, the Activity [26] was 40%, the Activity [27] was 40% and the inhibition [28] was “Active”. For the same compound, the Activity [29] was 37.1%, the Activity [30] was 52.5% and the Activity [31] was 9.34%. It also gave an Activity [32] of -0.34% and an Activity [33] of 0.21%.

`CC1(C)C(=O)N(c2ccc(C#N)c(C(F)(F)F)c2)C(=O)N1CCCCc1cn(CCOc2cc(O)c3c(=O)c(-c4ccc(O)cc4)coc3c2)nn1` was tested, and the Activity [1] was “inactive” and the Activity [2] was “inactive”.

For `CC1(C)C(=O)N(c2ccc(C#N)c(C(F)(F)F)c2)C(=S)N1c1ccc(-c2cn(CCOc3cc(O)c4c(=O)c(-c5ccc(O)cc5)coc4c3)nn2)cc1`, the Activity [1] was “inactive” and the Activity [2] was “inactive”.

With `C#CCCCCN1C(=O)N(c2ccc(C#N)c(C(F)(F)F)c2)C(=O)C1(C)C` the Activity [34] was 33.1%, the Activity [35] was 54.2% and the Activity [36] was 13.4%. For the same compound, the Activity [37] was -0.44% and the Activity [38] was -0.21%.

In the case of `CC1(C)C(=O)N(c2ccc(C#N)c(C(F)(F)F)c2)C(=S)N1c1ccc(-c2cn(CCOCCOCCOCCOCCOCCOCCOCCOc3cc(O)c4c(=O)c(-c5ccc(O)cc5)coc4c3)nn2)cc1`, the Activity [1] is reported as “inactive” and the Activity [2] is reported as “inactive”.
